ChEMBL document CHEMBL1139340, “Synthesis, radiosynthesis, and biological evaluation of carbon-11 and fluorine-18 labeled reboxetine analogues: potential positron emission tomography radioligands for in vivo imaging of the norepinephrine transporter” (J Med Chem, 2009)

Key:
[1] = species on record: Homo sapiens; test: Selectivity for human NET over human DAT
How it was run: (§1)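 Competition binding in stably transfected cells expressing human transporters: NET vs [3H]nisoxetine and SERT vs [3H]citalopram in HEK-293 cells; DAT vs [125I]RTI-55 in canine kidney cells. Ki as geometric mean of at least three experiments in triplicate; selectivity as ratio of SERT or DAT Ki to NET Ki.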

[2] = target: Sodium-dependent noradrenaline transporter (Homo sapiens, UniProt P23975); test: Displacement of [3H]nisoxetine from human NET receptor expressed in HEK293 cells; type: cell-based
[3] = target: Sodium-dependent dopamine transporter (Homo sapiens, UniProt Q01959); test: Displacement of [125I]RTI-55 from human DAT receptor expressed in canine kidney cells; type: cell-based
How it was run: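 Competition binding against [¹²⁵I]RTI-55 in canine kidney cells stably transfected with human DAT. Ki in nM, geometric mean ± SD of at least three separate experiments, each run in triplicate.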

[4] = species on record: Homo sapiens; test: Selectivity for human NET over human SERT; how it was run: as §1
[5] = target: Sodium-dependent serotonin transporter (Homo sapiens, UniProt P31645); test: Displacement of [3H]citalopram from human SERT receptor expressed in HEK293 cells; type: cell-based
How it was run: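 Competition binding against [³H]citalopram in HEK-293 cells stably transfected with human SERT. Ki in nM, geometric mean ± SD of at least three separate experiments, each run in triplicate.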

[6] = Lipophilicity, log P at pH 7.4; type: physicochemical; conditions: buffer
How it was run: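 Radiotracer (~5–10 μCi) in 2 mL 1-octanol plus 2 mL 0.02 M sodium phosphate buffer, pH 7.4. Vortexed 10 min at room temperature, centrifuged 5 min. 0.5 mL of each layer gamma-counted and decay corrected. log P = log(octanol counts/buffer counts), done three times and averaged.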

Sequence of Sodium-dependent noradrenaline transporter (P23975 whole entry): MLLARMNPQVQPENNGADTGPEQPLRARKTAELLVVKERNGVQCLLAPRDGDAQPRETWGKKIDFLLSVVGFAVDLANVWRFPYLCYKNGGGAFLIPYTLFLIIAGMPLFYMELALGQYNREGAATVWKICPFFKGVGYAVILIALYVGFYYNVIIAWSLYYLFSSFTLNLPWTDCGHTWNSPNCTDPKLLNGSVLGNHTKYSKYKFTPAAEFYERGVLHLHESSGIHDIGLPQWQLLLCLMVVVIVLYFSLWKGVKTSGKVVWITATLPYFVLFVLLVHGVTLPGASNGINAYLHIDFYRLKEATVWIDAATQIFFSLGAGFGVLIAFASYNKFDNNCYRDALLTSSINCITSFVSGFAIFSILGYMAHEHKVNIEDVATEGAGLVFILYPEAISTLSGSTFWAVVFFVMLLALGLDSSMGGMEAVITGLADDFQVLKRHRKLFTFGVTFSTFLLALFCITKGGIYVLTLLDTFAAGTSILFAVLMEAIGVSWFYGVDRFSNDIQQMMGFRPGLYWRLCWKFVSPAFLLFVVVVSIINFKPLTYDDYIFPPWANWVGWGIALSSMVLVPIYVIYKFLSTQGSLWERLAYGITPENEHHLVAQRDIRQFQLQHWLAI
Sequence of Sodium-dependent dopamine transporter (Q01959 whole entry): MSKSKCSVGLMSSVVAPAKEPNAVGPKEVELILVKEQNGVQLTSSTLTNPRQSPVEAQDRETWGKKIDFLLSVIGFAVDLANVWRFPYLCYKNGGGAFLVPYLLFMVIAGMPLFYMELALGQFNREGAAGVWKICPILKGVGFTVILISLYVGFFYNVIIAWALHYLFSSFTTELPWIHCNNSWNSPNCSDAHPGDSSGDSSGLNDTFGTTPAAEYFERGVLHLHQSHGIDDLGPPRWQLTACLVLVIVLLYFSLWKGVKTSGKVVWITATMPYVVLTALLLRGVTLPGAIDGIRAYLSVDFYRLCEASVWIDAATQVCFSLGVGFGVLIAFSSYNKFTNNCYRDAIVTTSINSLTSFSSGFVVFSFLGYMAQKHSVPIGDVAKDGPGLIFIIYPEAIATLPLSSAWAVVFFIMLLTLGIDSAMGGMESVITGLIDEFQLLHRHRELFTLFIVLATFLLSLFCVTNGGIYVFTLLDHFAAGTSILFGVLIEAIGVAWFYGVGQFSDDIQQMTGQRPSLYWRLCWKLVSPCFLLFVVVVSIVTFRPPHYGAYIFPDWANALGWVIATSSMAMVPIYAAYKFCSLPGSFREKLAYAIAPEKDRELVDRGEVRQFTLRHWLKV
Sequence of Sodium-dependent serotonin transporter (P31645 whole entry): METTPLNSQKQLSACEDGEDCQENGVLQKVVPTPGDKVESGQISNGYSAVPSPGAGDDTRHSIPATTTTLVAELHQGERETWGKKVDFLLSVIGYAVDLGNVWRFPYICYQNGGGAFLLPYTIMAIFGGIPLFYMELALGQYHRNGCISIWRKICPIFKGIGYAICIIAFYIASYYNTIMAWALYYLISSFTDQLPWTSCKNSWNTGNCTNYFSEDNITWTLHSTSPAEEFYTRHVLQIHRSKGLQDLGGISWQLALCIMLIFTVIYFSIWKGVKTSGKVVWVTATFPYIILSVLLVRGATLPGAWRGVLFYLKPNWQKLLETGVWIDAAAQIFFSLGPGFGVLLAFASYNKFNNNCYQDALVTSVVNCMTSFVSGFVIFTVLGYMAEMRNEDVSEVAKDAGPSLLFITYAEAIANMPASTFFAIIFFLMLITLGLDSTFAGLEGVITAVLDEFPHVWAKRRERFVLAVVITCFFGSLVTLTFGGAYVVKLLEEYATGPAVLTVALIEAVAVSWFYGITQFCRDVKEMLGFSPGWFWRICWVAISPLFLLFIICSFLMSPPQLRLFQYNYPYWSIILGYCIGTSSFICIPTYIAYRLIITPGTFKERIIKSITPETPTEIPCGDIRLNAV

Structure (SMILES)	Ratio Ki [1]	Ki [2] [nM]	Ki [3] [nM]	Ratio Ki [4]	Ki [5] [nM]	logD [6]
Cc1ccccc1O[C@@H](c1ccccc1)[C@@H]1CNCCO1	321	1.02	327	92	93	2.04
FCCCc1ccccc1O[C@@H](c1ccccc1)[C@@H]1CNCCO1	> 2000	3.68	> 6000	126	463	2.29
Cc1ccccc1S[C@@H](c1ccccc1)[C@@H]1CNCCO1	917	0.3	275	49	14.8	2.47
